The text below walks through data of ChEMBL document CHEMBL3045143, “Role of exogenously supplied ferulic and p-coumaric acids in mimicking the mode of action of acetolactate synthase inhibiting herbicides” (J Agric Food Chem, 2011).

Calls of active or inactive are those of the source. The calls are words filed in the database; no cut-off is given here.

Series [1] concerns Root. Description: Induction of DAHPS enzyme expression in Pisum sativum (pea) roots at 28 nM added to nutrient medium measured 5 to 15 days post onset of compound treatment by immunoblot. The format is functional. The following applies: Lathyrus oleraceus. The method, boiled down: (§1)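 Roots were taken from pea plants (cv. Snap Sugar Boys) treated via nutrient solution from 12 days old, with the solution renewed every 3 days. Samples were taken at days 3, 7, 10 and 15.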
For orientation: Immunoblotting shows a protein as a band on a membrane.

Series [2] concerns Leaf. Kind of series: Induction of caffeic acid accumulation in Pisum sativum (pea) leaves at 28 nM added to nutrient medium measured 5 to 15 days post onset of compound treatment by HPLC method. The format is functional. The following applies: Lathyrus oleraceus. Put shortly:
(§2)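 Compound was added to the nutrient solution of 12-day-old pea plants (cv. Snap Sugar Boys), renewed every 3 days at pH 6–7. Leaves or roots were sampled at 0, 1, 3, 7, 10 and 15 days. Values are mean ± standard error, n = 5 single plants. One-way ANOVA with Fisher test versus untreated controls on each day, p < 0.05.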

Series [3] has as its system Pisum sativum. Description: Growth inhibition in Pisum sativum (pea) at 28 nM added to nutrient medium measured 22 to 23 days post onset of compound treatment. Type of series: functional, organism-based. The following applies: Lathyrus oleraceus. The method, boiled down:
(§3)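 Pea (cv. Snap Sugar Boys) grown hydroponically. Compound added to the nutrient solution at 12 days old. Solution was renewed every 3 days, with pH held between 6 and 7. Plants were followed over the treatment period.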

In series [4] the test system is Root. Kind of series: Induction of p-coumaric acid accumulation in Pisum sativum (pea) roots at 28 nM added to nutrient medium measured 5 to 15 days post onset of compound treatment by HPLC method. Type of series: functional. The following applies: Lathyrus oleraceus. Put shortly: as §2
The subject of series [5] is Leaf. Description: Induction of sinapic acid accumulation in Pisum sativum (pea) leaves at 28 nM added to nutrient medium measured 5 to 15 days post onset of compound treatment by HPLC method. Type of series: functional. The settings on record: Lathyrus oleraceus. The method, boiled down:
as §2

The test system of series [6] is Root. Description: Induction of ferulic acid accumulation in Pisum sativum (pea) roots at 28 nM added to nutrient medium measured 5 to 15 days post onset of compound treatment by HPLC method. The format is functional. The following applies: Lathyrus oleraceus. Put shortly: as §2
Series [7] has as its system Leaf. Kind of series: Induction of p-coumaric acid accumulation in Pisum sativum (pea) leaves at 28 nM added to nutrient medium measured 5 to 15 days post onset of compound treatment by HPLC method. Type of series: functional. The following applies: Lathyrus oleraceus. Put shortly:
as §2

Series [8] has as its system Root. Description: Induction of caffeic acid accumulation in Pisum sativum (pea) roots at 28 nM added to nutrient medium measured 5 to 15 days post onset of compound treatment by HPLC method. The following applies: Lathyrus oleraceus. The format is functional. The method, boiled down: as §2
The test system of series [9] is Root. Kind of series: Reduction in sinapic acid accumulation in Pisum sativum (pea) roots at 28 nM added to nutrient medium measured 3 to 10 days post onset of compound treatment by HPLC method. The format is functional. The settings on record: Lathyrus oleraceus. The method, boiled down:
as §2

In series [10] the test system is Leaf. Description: Induction of ferulic acid accumulation in Pisum sativum (pea) leaves at 28 nM added to nutrient medium measured 5 to 15 days post onset of compound treatment by HPLC method. The format is functional. The following applies: Lathyrus oleraceus. Put shortly: as §2
Series [11] deals with Leaf. Kind of series: Increase in starch content in Pisum sativum (pea) leaves at 1 mM added to nutrient medium measured 5 to 15 days post onset of compound treatment by capillary electrophoresis method. The format is functional. The settings on record: Lathyrus oleraceus. The method, boiled down:
(§4)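 Pea (Pisum sativum cv. Snap Sugar Boys) plants were grown in nutrient solution. At 12 days old, 1 mM phenolic acid was added to the solution. The solution was replaced every 3 days and kept at pH 6–7. Samples were collected at 0, 1, 3, 7, 10 and 15 days. Untreated plants were controls. One-way ANOVA with Fisher test, p < 0.05.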

The test system of series [12] is Root. Description: Induction of PDC protein expression in Pisum sativum (pea) roots at 1 mM added to nutrient medium measured 5 to 15 days post onset of compound treatment by immunoblot. The format is functional. The following applies: Lathyrus oleraceus. The method, boiled down:
as §4

The test system of series [13] is Root. Kind of series: Reduction in PAL activity in Pisum sativum (pea) roots at 1 MM added to nutrient medium measured 7 days post onset of compound treatment. Type of series: functional. Details: dose or concentration left out as unconfirmed. The settings on record: Lathyrus oleraceus. The method, boiled down: as §4
The test system of series [14] is Leaf. Kind of series: Increase in quinate content in Pisum sativum (pea) leaves at 1 mM added to nutrient medium measured 5 to 15 days post onset of compound treatment by ion chromatography. Type of series: functional. The following applies: Lathyrus oleraceus. Put shortly: as §4
In series [15] the test system is Root. Description: Effect on starch content in Pisum sativum (pea) roots at 1 mM added to nutrient medium measured 5 to 15 days post onset of compound treatment by capillary electrophoresis method. Type of series: functional. The settings on record: Lathyrus oleraceus. The method, boiled down:
as §4

The test system of series [16] is Root. Kind of series: Drug level in Pisum sativum (pea) roots at 1 mM added to nutrient medium measured 5 to 15 days post onset of compound treatment by HPLC method. Type of series: ADME. The following applies: lathyrus oleraceus, 1000 µM. Put shortly: as §4
For series [17], the system named is Root. Description: Increase in lignin content in Pisum sativum (pea) roots at 1 mM added to nutrient medium measured 5 to 15 days post onset of compound treatment. Type of series: functional. The following applies: Lathyrus oleraceus. The method, boiled down:
as §4

Series [18] relates to Pisum sativum. Kind of series: Growth inhibition in Pisum sativum (pea) assessed as root elongation arrest at 1 mM added to nutrient medium measured within 1 day post onset of compound treatment. The format is functional, organism-based. The settings on record: Lathyrus oleraceus. Put shortly: as §4
For series [19], the system named is Leaf. Description: Drug level in Pisum sativum (pea) leaves at 1 mM added to nutrient medium measured 5 to 15 days post onset of compound treatment by HPLC method. Type of series: ADME. The following applies: lathyrus oleraceus, 1000 µM. The method, boiled down: as §4
Series [20] deals with Root. Description: Induction of ADH protein enzyme expression in Pisum sativum (pea) roots at 1 mM added to nutrient medium measured 5 to 15 days post onset of compound treatment by immunoblot. Type of series: functional. The following applies: Lathyrus oleraceus. Put shortly: as §4
Series [21] has as its system Pisum sativum. Description: Growth inhibition in Pisum sativum (pea) assessed as shoot growth arrest at 1 mM added to nutrient medium measured within 10 days post onset of compound treatment. The format is functional, organism-based. The settings on record: Lathyrus oleraceus. The method, boiled down:
as §4

Series [22] relates to Root. Description: Effect on sucrose content in Pisum sativum (pea) roots at 1 mM added to nutrient medium measured 5 to 15 days post onset of compound treatment by capillary electrophoresis method. Type of series: functional. The settings on record: Lathyrus oleraceus. The method, boiled down:
as §4

The test system of series [23] is Leaf. Kind of series: Induction of p-coumaric acid accumulation in Pisum sativum (pea) leaves at 69 uM added to nutrient medium measured 5 to 15 days post onset of compound treatment by HPLC method. Type of series: functional. The settings on record: Lathyrus oleraceus. The method, boiled down:
as §2

Series [24] has as its system Pisum sativum. Description: Growth inhibition in Pisum sativum (pea) at 69 uM added to nutrient medium measured 22 to 23 days post onset of compound treatment. Type of series: functional, organism-based. The following applies: Lathyrus oleraceus. The method, boiled down: as §3
Series [25] has as its system Root. Kind of series: Increase in lignin content in Pisum sativum (pea) roots at 69 uM added to nutrient medium measured 10 days post onset of compound treatment. The format is functional. The following applies: Lathyrus oleraceus. Put shortly: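 Compound was added to the nutrient solution of 12-day-old pea plants (cv. Snap Sugar Boys). Solution was renewed every 3 days at pH 6–7. Lignin was measured in roots from plants sampled on set days up to day 15.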

Series [26] relates to Root. Description: Induction of PAL activity in Pisum sativum (pea) roots at 69 uM added to nutrient medium measured 5 to 15 days post onset of compound treatment. The format is functional. The settings on record: Lathyrus oleraceus. Put shortly: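 Roots were taken from 12-day-old pea plants (cv. Snap Sugar Boys) treated via nutrient solution, renewed every 3 days at pH 6–7. For PAL activity, extracts were not filtered on Sephadex G-25. Reaction ran 1 h at 37 °C, then HCl was added and the mixture was centrifuged at 5000g for 5 min.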

Series [27] has as its system Root. Description: Induction of DAHPS enzyme expression in Pisum sativum (pea) roots at 69 uM added to nutrient medium measured 5 to 15 days post onset of compound treatment by immunoblot. The format is functional. The following applies: Lathyrus oleraceus. Put shortly: as §1
Series [28] has as its system Root. Description: Induction of ferulic acid accumulation in Pisum sativum (pea) roots at 69 uM added to nutrient medium measured 5 to 15 days post onset of compound treatment by HPLC method. Type of series: functional. The following applies: Lathyrus oleraceus. The method, boiled down:
as §2

Series [29] has as its system Leaf. Kind of series: Induction of caffeic acid accumulation in Pisum sativum (pea) leaves at 69 uM added to nutrient medium measured 5 to 15 days post onset of compound treatment by HPLC method. The format is functional. The settings on record: Lathyrus oleraceus. The method, boiled down:
as §2

Series [30] concerns Root. Description: Induction of p-coumaric acid accumulation in Pisum sativum (pea) roots at 69 uM added to nutrient medium measured 5 to 15 days post onset of compound treatment by HPLC method. The format is functional. The settings on record: Lathyrus oleraceus. Put shortly:
as §2

Series [31] deals with Root. Kind of series: Induction of caffeic acid accumulation in Pisum sativum (pea) roots at 69 uM added to nutrient medium measured 5 to 15 days post onset of compound treatment by HPLC method. The format is functional. The following applies: Lathyrus oleraceus. Put shortly: as §2
The subject of series [32] is Leaf. Kind of series: Induction of sinapic acid accumulation in Pisum sativum (pea) leaves at 69 uM added to nutrient medium measured 5 to 15 days post onset of compound treatment by HPLC method. Type of series: functional. The settings on record: Lathyrus oleraceus. The method, boiled down:
as §2

Series [33] concerns Root. Description: Reduction in sinapic acid accumulation in Pisum sativum (pea) roots at 69 uM added to nutrient medium measured 3 to 10 days post onset of compound treatment by HPLC method. The following applies: Lathyrus oleraceus. The format is functional. Put shortly:
as §2

Series [34] concerns Leaf. Kind of series: Induction of ferulic acid accumulation in Pisum sativum (pea) leaves at 69 uM added to nutrient medium measured 5 to 15 days post onset of compound treatment by HPLC method. The format is functional. The settings on record: Lathyrus oleraceus. The method, boiled down: as §2

For the compound `COc1nc(C)nc(NC(=O)NS(=O)(=O)c2ccccc2Cl)n1`, the outcome with Root [1], in the series on Leaf [2], in the series with Root [4], with Leaf [5], with Root [6] and in the series with Leaf [7] was Active. Also, the outcome with Root [8], in the series with Root [9] and with Leaf [10] was Active. Further, in the series with Pisum sativum [3], the “growth inhibition (GI)” value was “Active”.
Consider `COc1cc(/C=C/C(=O)O)ccc1O` [FERULATE], for which the result with Leaf [11], with Root [12], in the series with Root [13], in the series on Leaf [14], with Root [17] and with Pisum sativum [18] was Active. The outcome in the series with Root [20] and in the series with Pisum sativum [21] was Active. The outcome with Root [15] and in the series on Root [22] was inactive. Further, the Drug uptake result with Root [16] and in the series on Leaf [19] was “Active” in each case.
Regarding `O=C(O)/C=C/c1ccc(O)cc1` [COUMARIC ACID], the outcome in the series on Leaf [11], in the series with Root [12], in the series on Leaf [14], with Pisum sativum [18], in the series on Root [20] and in the series with Pisum sativum [21] was Active. In addition, the result in the series on Root [15] and in the series with Root [22] was inactive. For the same compound, the Drug uptake entry in the series with Root [16] and with Leaf [19] was “Active” throughout.
With `CCc1cnc(C2=NC(C)(C(C)C)C(=O)N2)c(C(=O)O)c1` (centres undefined), the outcome in the series with Leaf [23], in the series with Root [25], in the series on Root [27], with Root [28], with Leaf [29] and in the series on Root [30] was Active. Besides, the outcome in the series on Root [31], in the series on Leaf [32], in the series on Root [33] and in the series with Leaf [34] was Active. In addition, the “growth inhibition (GI)” value in the series with Pisum sativum [24] was “Active”. Besides, the result in the series with Root [26] was inactive.
